Data from ChEMBL document CHEMBL3588757, “Structure-based design, synthesis and biological testing of piperazine-linked bis-epipodophyllotoxin etoposide analogs” (Bioorg Med Chem, 2015).

Legend:
Type in all cases: functional
M14 = assay: Cytotoxicity against human M14 cells assessed as cell growth at 50 uM by SRB assay; conditions: read-out: Activity
SR [1] = assay: Cytotoxicity against human SR cells assessed as cell growth at 0.5 uM by SRB assay; conditions: read-out: Activity
HOP-92 [2] = assay: Cytotoxicity against human HOP92 cells assessed as cell growth at 0.5 uM by SRB assay; conditions: read-out: Activity
Summary of the method: (§1)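 Measured in the NCI-60 human tumour cell line panel using five-dose testing. Growth was recorded at each dose for each cell line, and a GI50 was derived for each line.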

MDA-MB-435 [3] = assay: Cytotoxicity against human MDA-MB-435 cells assessed as cell growth at 50 uM by SRB assay; conditions: read-out: Activity
BT-549 = assay: Cytotoxicity against human BT549 cells assessed as cell growth at 50 uM by SRB assay; conditions: read-out: Activity
MDA-MB-468 [4] = assay: Cytotoxicity against human MDA-MB-468 cells assessed as cell growth at 0.05 uM by SRB assay; conditions: read-out: Activity
RXF 393 [5] = assay: Cytotoxicity against human RXF393 cells assessed as cell growth at 0.05 uM by SRB assay; conditions: read-out: Activity
KM12 = assay: Cytotoxicity against human KM12 cells assessed as cell growth at 0.005 uM by SRB assay; conditions: read-out: Activity
SK-MEL-5 [6] = assay: Cytotoxicity against human SK-MEL-5 cells by SRB assay
Summary of the method: (§2)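 NCI-60 panel screen; 5-dose testing giving GI50 per cell line, plus a single 10 µM one-dose test. Method details not given beyond the NCI screen.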

HL-60(TB) = assay: Cytotoxicity against human HL-60(TB) cells assessed as cell growth at 0.05 uM by SRB assay; conditions: read-out: Activity; summary of the method: as §1
MDA-MB-435 [7] = assay: Cytotoxicity against human MDA-MB-435 cells assessed as cell growth at 0.005 uM by SRB assay; conditions: read-out: Activity
MDA-MB-231 [8] = assay: Cytotoxicity against human MDA-MB-231/ATCC cells assessed as cell growth at 0.05 uM by SRB assay; conditions: read-out: Activity
HCT-116 = assay: Cytotoxicity against human HCT116 cells assessed as cell growth at 0.05 uM by SRB assay; conditions: read-out: Activity; summary of the method: as §1
A549 = assay: Cytotoxicity against human A549/ATCC cells assessed as cell growth at 5 uM by SRB assay; conditions: read-out: Activity
786-0 = assay: Cytotoxicity against human 786-0 cells assessed as cell growth at 50 uM by SRB assay; conditions: read-out: Activity
RPMI-8226 = assay: Cytotoxicity against human RPMI8226 cells assessed as cell growth at 5 uM by SRB assay; conditions: read-out: Activity
MCF7 = assay: Cytotoxicity against human MCF7 cells assessed as cell growth at 5 uM by SRB assay; conditions: read-out: Activity
UACC-62 [9] = assay: Cytotoxicity against human UACC62 cells assessed as cell growth at 0.05 uM by SRB assay; conditions: read-out: Activity
[10] = Cytotoxicity against human Hs578T cells assessed as cell growth at 5 uM by SRB assay; conditions: Hs-578T, read-out: Activity; summary of the method: as §1
PC-3 = assay: Cytotoxicity against human PC3 cells by SRB assay; summary of the method: as §2
IGROV-1 = assay: Cytotoxicity against human IGROV1 cells assessed as cell growth at 0.05 uM by SRB assay; conditions: read-out: Activity; summary of the method: as §1
SK-MEL-2 [11] = assay: Cytotoxicity against human SK-MEL-2 cells assessed as cell growth at 0.05 uM by SRB assay; conditions: read-out: Activity
LOX IMVI = assay: Cytotoxicity against human LOXIMVI cells assessed as cell growth at 5 uM by SRB assay; conditions: read-out: Activity
MOLT-4 [12] = assay: Cytotoxicity against human MOLT4 cells assessed as cell growth at 0.05 uM by SRB assay; conditions: read-out: Activity
A498 = assay: Cytotoxicity against human A498 cells by SRB assay
TK-10 = assay: Cytotoxicity against human TK10 cells assessed as cell growth at 0.5 uM by SRB assay; conditions: read-out: Activity
SK-MEL-5 [13] = assay: Cytotoxicity against human SK-MEL-5 cells assessed as cell growth at 5 uM by SRB assay; conditions: read-out: Activity
OVCAR-4 = assay: Cytotoxicity against human OVCAR4 cells assessed as cell growth at 5 uM by SRB assay; conditions: read-out: Activity
HOP-92 [14] = assay: Cytotoxicity against human HOP92 cells assessed as cell growth at 0.05 uM by SRB assay; conditions: read-out: Activity; summary of the method: as §1
MOLT-4 [15] = assay: Cytotoxicity against human MOLT4 cells assessed as cell growth at 5 uM by SRB assay; conditions: read-out: Activity
SK-MEL-2 [16] = assay: Cytotoxicity against human SK-MEL-2 cells assessed as cell growth at 50 uM by SRB assay; conditions: read-out: Activity
UACC-62 [17] = assay: Cytotoxicity against human UACC62 cells by SRB assay; summary of the method: as §2
HCC 2998 = assay: Cytotoxicity against human HCC2998 cells assessed as cell growth at 50 uM by SRB assay; conditions: read-out: Activity; summary of the method: as §1
RXF 393 [18] = assay: Cytotoxicity against human RXF393 cells assessed as cell growth at 0.005 uM by SRB assay; conditions: read-out: Activity
HOP-62 = assay: Cytotoxicity against human HOP62 cells assessed as cell growth at 0.5 uM by SRB assay; conditions: read-out: Activity; summary of the method: as §1
SNB-75 = assay: Cytotoxicity against human SNB75 cells assessed as cell growth at 5 uM by SRB assay; conditions: read-out: Activity
SW-620 [19] = assay: Cytotoxicity against human SW620 cells assessed as cell growth at 0.005 uM by SRB assay; conditions: read-out: Activity
UO-31 = assay: Cytotoxicity against human UO31 cells assessed as cell growth at 0.005 uM by SRB assay; conditions: read-out: Activity
SR [20] = assay: Cytotoxicity against human SR cells assessed as cell growth at 0.05 uM by SRB assay; conditions: read-out: Activity
MDA-MB-231 [21] = assay: Cytotoxicity against human MDA-MB-231/ATCC cells assessed as cell growth at 0.005 uM by SRB assay; conditions: read-out: Activity
SF-295 = assay: Cytotoxicity against human SF295 cells by SRB assay; summary of the method: as §2
RXF 393 [22] = assay: Cytotoxicity against human RXF393 cells assessed as cell growth at 50 uM by SRB assay; conditions: read-out: Activity
MDA-MB-468 [23] = assay: Cytotoxicity against human MDA-MB-468 cells assessed as cell growth at 0.5 uM by SRB assay; conditions: read-out: Activity
SW-620 [24] = assay: Cytotoxicity against human SW620 cells assessed as cell growth at 5 uM by SRB assay; conditions: read-out: Activity
[25] = read-out: LC50 (the source's name)
[26] = read-out: pLC50 (the source's name) (converted)

COc1cc([C@@H]2c3cc4c(cc3[C@@H](NC(=O)CN3CCN(CCCCCCN5CCN(CC(=O)N[C@@H]6c7cc8c(cc7[C@@H](c7cc(OC)c(O)c(OC)c7)[C@H]7C(=O)OC[C@@H]76)OCO8)CC5)CC3)[C@H]3COC(=O)[C@H]23)OCO4)cc(OC)c1O
growth at 50 µM (M14): -19%
growth at 0.5 µM (SR [1]): 22%
growth at 0.5 µM (HOP-92 [2]): 69%
growth at 50 µM (MDA-MB-435 [3]): 17%
growth at 50 µM (BT-549): -40%
growth at 0.05 µM (MDA-MB-468 [4]): 89%
growth at 0.05 µM (RXF 393 [5]): 92%
growth at 0.005 µM (KM12): 103%
GI50 (SK-MEL-5 [6]; read-out: GI50): 6.93 µM
CC50 (SK-MEL-5 [6]; [25]): > 50 µM
TGI (SK-MEL-5 [6]; read-out: TGI): > 50 µM
GI50 (SK-MEL-5 [6]; read-out: pGI50 (converted)): 6.92 µM
CC50 (SK-MEL-5 [6]; [26]): > 50.1 µM
TGI (SK-MEL-5 [6]; read-out: pTGI (converted)): > 50.1 µM
growth at 0.05 µM (HL-60(TB)): 114%
growth at 0.005 µM (MDA-MB-435 [7]): 91%
growth at 0.05 µM (MDA-MB-231 [8]): 94%
growth at 0.05 µM (HCT-116): 98%
growth at 5 µM (A549): 35%
growth at 50 µM (786-0): -10%
growth at 5 µM (RPMI-8226): -1%
growth at 5 µM (MCF7): 12%
growth at 0.05 µM (UACC-62 [9]): 90%
growth at 5 µM [10]: 64%
GI50 (PC-3; read-out: GI50): 6.87 µM
CC50 (PC-3; [25]): > 50 µM
TGI (PC-3; read-out: TGI): > 50 µM
GI50 (PC-3; read-out: pGI50 (converted)): 6.92 µM
CC50 (PC-3; [26]): > 50.1 µM
TGI (PC-3; read-out: pTGI (converted)): > 50.1 µM
growth at 0.05 µM (IGROV-1): 105%
growth at 0.05 µM (SK-MEL-2 [11]): 100%
growth at 5 µM (LOX IMVI): 23%
growth at 0.05 µM (MOLT-4 [12]): 105%
GI50 (A498; read-out: GI50): 5.74 µM
CC50 (A498; [25]): > 50 µM
TGI (A498; read-out: TGI): 35.2 µM
GI50 (A498; read-out: pGI50 (converted)): 5.75 µM
CC50 (A498; [26]): > 50.1 µM
TGI (A498; read-out: pTGI (converted)): 35.5 µM
growth at 0.5 µM (TK-10): 89%
growth at 5 µM (SK-MEL-5 [13]): 57%
growth at 5 µM (OVCAR-4): 64%
growth at 0.05 µM (HOP-92 [14]): 82%
growth at 5 µM (MOLT-4 [15]): 6%
growth at 50 µM (SK-MEL-2 [16]): -15%
GI50 (UACC-62 [17]; read-out: GI50): 1.55 µM
CC50 (UACC-62 [17]; [25]): > 50 µM
TGI (UACC-62 [17]; read-out: TGI): 35.7 µM
GI50 (UACC-62 [17]; read-out: pGI50 (converted)): 1.55 µM
CC50 (UACC-62 [17]; [26]): > 50.1 µM
TGI (UACC-62 [17]; read-out: pTGI (converted)): 35.5 µM
growth at 50 µM (HCC 2998): -10%
growth at 0.005 µM (RXF 393 [18]): 99%
growth at 0.5 µM (HOP-62): 98%
growth at 5 µM (SNB-75): 22%
growth at 0.005 µM (SW-620 [19]): 97%
growth at 0.005 µM (UO-31): 94%
growth at 0.05 µM (SR [20]): 64%
growth at 0.005 µM (MDA-MB-231 [21]): 103%
GI50 (SF-295; read-out: GI50): 4.92 µM
CC50 (SF-295; [25]): > 50 µM
TGI (SF-295; read-out: TGI): > 50 µM
GI50 (SF-295; read-out: pGI50 (converted)): 4.9 µM
CC50 (SF-295; [26]): > 50.1 µM
TGI (SF-295; read-out: pTGI (converted)): > 50.1 µM
growth at 50 µM (RXF 393 [22]): 7%
growth at 0.5 µM (MDA-MB-468 [23]): 83%
growth at 5 µM (SW-620 [24]): 37%
